Source: PubChem (Broad Institute)
KDM4C inh: inhibitors of human demethylase GASC-1 KDM4C. GST-KDM4C 2-372, H3K9me3 peptide, LANCE TR-FRET. 96,000 compounds, 0.15% hits. inhibition, % at 12.5 µM. Q9H3R0;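 active means mean replicate inhibition above about 25%, with at least 55% of replicates also reaching it, limit read from the data, passing the limit was not always enough; inconclusive means only one of those two conditions met; inactive means neither condition met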
Target sequence (Q9H3R0 2-372 limits assumed): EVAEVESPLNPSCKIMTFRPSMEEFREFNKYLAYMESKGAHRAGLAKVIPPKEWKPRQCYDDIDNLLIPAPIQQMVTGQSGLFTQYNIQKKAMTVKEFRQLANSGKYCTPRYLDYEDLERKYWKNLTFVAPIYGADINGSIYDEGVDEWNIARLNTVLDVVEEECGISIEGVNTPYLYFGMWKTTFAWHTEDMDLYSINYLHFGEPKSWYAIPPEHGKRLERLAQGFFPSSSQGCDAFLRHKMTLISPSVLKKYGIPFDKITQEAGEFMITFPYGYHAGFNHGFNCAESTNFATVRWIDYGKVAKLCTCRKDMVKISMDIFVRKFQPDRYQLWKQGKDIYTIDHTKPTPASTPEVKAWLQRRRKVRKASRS
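System – N-terminal GST-fused human GASC-1 (KDM4C) fragment, residues 2-372 · Input – enzyme final amount 10 nM · Technique – LANCE TR-FRET, Eu antibody, ULight-streptavidin, EDTA, ex 340 nm, em 618/671 nm · Medium – HEPES buffer, pH 7.5, plus ascorbate · Incubation – enzyme reaction 30 min, then detection 60 min, both room temperature · Reagent – H3K9me3 peptide with Fe(II)/2OG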
IDH1 mut inh: inhibitors of human IDH1 R132H; O75874; IDH1 R132H reductase, diaphorase/resazurin fluorescence, 60 min; inhibition, % at 10 µM; 70,000 compounds, 0.18% hits; AID 624101; in the data active means inhibition above about 34%; inconclusive means no clear call, values can overlap the other calls; inactive means below about 11%;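 further: 0% = DMSO and 100% = no enzyme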
T cruzi growth-1: T. cruzi proliferation inhibition; T. cruzi beta-gal in NIH3T3, GalScreen luminescence, 90 h; inhibition, % at 8.34 µM; 77,000 compounds, 5.9% hits;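 active means mean inhibition above about 93%, with at least 55% of replicates each passing it, limit read from the data, passing the limit was not always enough; inconclusive means only one of those two conditions holds; inactive means neither condition holds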
Pf Dd2 inh: blocks growth of Plasmodium falciparum Dd2 parasites; P. falciparum Dd2 growth, SYBR Green, 72 h; active compounds read low; AID 1159554; 94,000 compounds, 2.3% hits; activity change, % at 10 µM; in the data active means activity change below about -80%; inconclusive means no clear call, values can overlap the other calls
T cruzi growth-2: Trypanosoma cruzi proliferation inhibition; shares compounds with T cruzi growth-1; T. cruzi beta-gal in NIH3T3, GalScreen luminescence, 90 h; inhibition, % at 8.35 µM; 5,600 compounds, 72% hits; AID 651739;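 active means mean replicate inhibition above about 95% and at least 55% of replicates individually reaching it, limit read from the data; inconclusive means only one of the two criteria is met; inactive means neither criterion is met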
T cruzi growth-3: blocks T. cruzi growth in NIH3T3 host cells; shares compounds with T cruzi growth-1; T. cruzi beta-gal in NIH3T3, GalScreen luminescence, 90 h; inhibition, % at 2.09 µM; 5,600 compounds, 21% hits;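 active means mean inhibition above about 95%, with at least 55% of replicates also reaching it, limit read from the data; inconclusive means meets just one of the two conditions; inactive means meets neither condition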;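 further: plate controls were neutral control median for no effect and positive control median for full effect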
NIH3T3 tox: cytotoxicity in mouse NIH/3T3 fibroblasts | cytotoxicity (signal decrease), % at 8.35 µM | AID 651742 | shares compounds with T cruzi growth-1 | NIH/3T3 viability, CellTiter-Glo ATP luminescence, 90 h | 5,600 compounds, 14% hits;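 active means mean signal decrease across replicates above about 35% based on untreated-well scatter, with enough replicates individually passing, limit read from the data; inconclusive means no rule stated though some were filed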;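 further: 0% = median of neutral control wells and 100% = median of positive control wells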
NIH3T3 tox 2: NIH/3T3 (mouse) viability loss. inhibition, % at 24.9 µM. shares compounds with T cruzi growth-1. NIH/3T3 viability, CellTiter-Glo ATP luminescence, 90 h. 5,600 compounds, 56% hits;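 active means mean loss of cell viability signal at or above a set limit, and enough replicates individually reaching it; inconclusive means meets only the mean limit or only the replicate share; inactive means meets neither condition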;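 further: 0% = median of neutral control wells and 100% = median of positive control wells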
* hit, by the source's call. Hits are enriched below; roughly 5.8% of the tested compounds scored in any of these assays.

What do the screens show for `O=C(C1CCCCC1)N1CC(=O)N2[C@H](C1)[C@@H](c1ccc(C#CCc3ccccc3)cc1)[C@@H]2CO`?
KDM4C inh: 0; Pf Dd2 inh: -66

How did C[C@@H]1CCCCO[C@@H](CN(C)Cc2ccccc2)[C@H](C)CN([C@@H](C)CO)C(=O)c2cc(NC(=O)NC3CCCCC3)ccc2O1 do in these assays?
KDM4C inh: -2; T cruzi growth-1: -112; Pf Dd2 inh: -46

What do the screens show for `C[C@@H]1CN([C@H](C)CO)C(=O)c2cc(NC(=O)Nc3ccc(C(F)(F)F)cc3)ccc2O[C@@H]1CN(C)S(=O)(=O)c1cccs1`?
KDM4C inh: -2; IDH1 mut inh: 0; T cruzi growth-1: inconclusive; Pf Dd2 inh: 12; T cruzi growth-2: 108*; T cruzi growth-3: 19; NIH3T3 tox: 23; NIH3T3 tox 2: 40*

What do the screens show for `O=C(C1CCCC1)N1CCCCN2[C@@H](CO)[C@H](c3ccc(C#CC4(O)CCCC4)cc3)[C@@H]2C1`?
T cruzi growth-1: inconclusive; Pf Dd2 inh: 7; T cruzi growth-2: 98*; T cruzi growth-3: 82; NIH3T3 tox: 33; NIH3T3 tox 2: 44*

How did C[C@H]1CN([C@@H](C)CO)S(=O)(=O)c2ccc(C#CCC3CCCC3)cc2O[C@H]1CN(C)C do in these assays?
IDH1 mut inh: 0; T cruzi growth-1: -20; Pf Dd2 inh: -60

Results for Cc1ccc(S(=O)(=O)Nc2ccc3c(c2)C(=O)N([C@H](C)CO)C[C@H](C)[C@H](CN(C)C(=O)Nc2ccc(C(F)(F)F)cc2)OCCCC[C@@H](C)O3)cc1 ?
KDM4C inh: 1; IDH1 mut inh: 3; T cruzi growth-1: 103*; Pf Dd2 inh: -51; T cruzi growth-2: 104*; T cruzi growth-3: 54; NIH3T3 tox: 40*; NIH3T3 tox 2: 48*

How did C[C@@H]1CCCCO[C@H](CN(C)CC2CCCCC2)[C@@H](C)CN([C@H](C)CO)C(=O)c2cc(NC(=O)Nc3ccc(C(F)(F)F)cc3)ccc2O1 do in these assays?
KDM4C inh: -2; IDH1 mut inh: 0; T cruzi growth-1: 96; Pf Dd2 inh: -37

Results for Cc1ccc(S(=O)(=O)N2C[C@H](O)COC[C@H]3O[C@@H](CC(=O)N[C@@H]4CCN(Cc5ccccc5)C4)CC[C@@H]32)cc1 ?
KDM4C inh: -1; T cruzi growth-1: 98*; Pf Dd2 inh: -8; T cruzi growth-2: 76; T cruzi growth-3: 61; NIH3T3 tox: -2; NIH3T3 tox 2: 1

What do the screens show for `COc1cccc(S(=O)(=O)N2CCCCN3[C@H](C2)[C@H](c2ccc(-c4cccnc4)cc2)[C@@H]3CO)c1`?
KDM4C inh: -1; T cruzi growth-1: 105*; Pf Dd2 inh: -58; T cruzi growth-2: 103*; T cruzi growth-3: 88; NIH3T3 tox: 4; NIH3T3 tox 2: 6

What do the screens show for `COCC(=O)N1[C@H](C#N)[C@@H](c2ccccc2)[C@@H]1CO`?
KDM4C inh: -1; T cruzi growth-1: 29; Pf Dd2 inh: 35

How did C[C@@H]1CCCCO[C@@H](CN(C)C(=O)Nc2ccc(C(F)(F)F)cc2)[C@@H](C)CN([C@H](C)CO)C(=O)c2cc(NC(=O)Cc3ccccc3)ccc2O1 do in these assays?
KDM4C inh: -2; T cruzi growth-1: inconclusive; Pf Dd2 inh: -5; T cruzi growth-2: 108*; T cruzi growth-3: 35; NIH3T3 tox: 6; NIH3T3 tox 2: 19

How did CCCC#Cc1ccc2c(c1)O[C@H](CN(C)C(=O)NCCC)[C@@H](C)CN([C@H](C)CO)S2(=O)=O do in these assays?
KDM4C inh: 0; IDH1 mut inh: 0; T cruzi growth-1: 47; Pf Dd2 inh: 1

Results for C[C@H](CO)N1C[C@H](C)[C@H](CN(C)C(=O)Nc2ccc(C(F)(F)F)cc2)OCCCC[C@H](C)Oc2ccc(NC(=O)Nc3ccc(C(F)(F)F)cc3)cc2C1=O ?
KDM4C inh: -1; T cruzi growth-1: 126*; Pf Dd2 inh: 24; T cruzi growth-2: 102*; T cruzi growth-3: 117*; NIH3T3 tox: 7; NIH3T3 tox 2: 13

What do the screens show for `COc1ccc(-c2cc(C(F)(F)F)n3nc(C(=O)NCCN4CCOCC4)c(Br)c3n2)cc1`?
IDH1 mut inh: 0

How did CC(C)NC(=O)N1CC2(C1)[C@@H](c1ccccc1)[C@@H](CO)N2C(=O)C1CCC1 do in these assays?
Pf Dd2 inh: 34

What do the screens show for `C[C@@H]1CCCCO[C@@H](CN(C)S(=O)(=O)c2cccs2)[C@@H](C)CN([C@H](C)CO)C(=O)c2cc(NS(=O)(=O)c3ccc(Cl)cc3)ccc2O1`?
KDM4C inh: 0; IDH1 mut inh: 1; T cruzi growth-1: inconclusive; Pf Dd2 inh: -26; T cruzi growth-2: 106*; T cruzi growth-3: 72; NIH3T3 tox: 0; NIH3T3 tox 2: 38*

Results for CS(=O)(=O)N(CC(=O)NC1CCCCC1)c1cc(Cl)c(Cl)cc1Cl ?
IDH1 mut inh: 0

What do the screens show for `C[C@H](CO)N1C[C@H](C)[C@@H](CN(C)Cc2ccc(-c3ccccc3)cc2)Oc2c(NC(=O)NC3CCCCC3)cccc2C1=O`?
T cruzi growth-1: 105*; Pf Dd2 inh: -39; T cruzi growth-2: 106*; T cruzi growth-3: 89; NIH3T3 tox: -30; NIH3T3 tox 2: 104*

How did CN(C)C(=O)c1cccc(-c2ccc([C@H]3[C@@H](CO)N4CCCCN(Cc5cccnc5)C[C@@H]34)cc2)c1 do in these assays?
KDM4C inh: 0; T cruzi growth-1: 101*; Pf Dd2 inh: -25; T cruzi growth-2: inconclusive; T cruzi growth-3: 88; NIH3T3 tox: -10; NIH3T3 tox 2: -15

Results for CC(C)C#Cc1ccc([C@@H]2[C@@H](C#N)N(C(=O)C3CCC3)[C@@H]2CO)cc1 ?
KDM4C inh: 0; T cruzi growth-1: 90; Pf Dd2 inh: -14

How did C[C@@H]1CN([C@@H](C)CO)C(=O)c2cc(NS(=O)(=O)c3cccs3)ccc2O[C@@H](C)CCCCO[C@H]1CN(C)C(=O)Nc1cccc2ccccc12 do in these assays?
KDM4C inh: 0; T cruzi growth-1: 63; Pf Dd2 inh: -77

How did COc1ccc2c3c(n(C)c2c1)[C@H](CO)N(Cc1ccc(Cl)cc1)CC31CN(CC2CC2)C1 do in these assays?
KDM4C inh: -1; Pf Dd2 inh: -58

Results for C/C=C/c1ccc([C@@H]2[C@@H](CO)N3CCCCN(C(=O)Nc4cc(F)ccc4F)C[C@@H]23)cc1 ?
KDM4C inh: -2; T cruzi growth-1: 79; Pf Dd2 inh: -43

Results for C[C@H]1CN([C@@H](C)CO)S(=O)(=O)c2ccc(C#Cc3ccccc3F)cc2O[C@@H]1CN(C)C(=O)Cc1ccncc1 ?
KDM4C inh: -2; IDH1 mut inh: 0; Pf Dd2 inh: -51

What do the screens show for `CN1C(=O)c2cc(NC(=O)c3cccs3)ccc2OC[C@@H]2O[C@@H](CC(=O)NCC(F)(F)F)CC[C@@H]21`?
KDM4C inh: 1; T cruzi growth-1: 16; Pf Dd2 inh: 17

What do the screens show for `C/C=C/c1ccc2c(c1)O[C@H](CN(C)Cc1ccc(F)cc1)[C@H](C)CN([C@@H](C)CO)S2(=O)=O`?
KDM4C inh: -1; IDH1 mut inh: 0; T cruzi growth-1: 59; Pf Dd2 inh: 3
